# Laboratory results from ChEMBL document CHEMBL5390308, “Stapling Amantadine to Melanostatin Neuropeptide: Discovery of Potent Positive Allosteric Modulators of the D2 Receptors” (ACS Med Chem Lett, 2023).
# Calls of active or inactive are those of the source. The rule behind the calls is not given here. Where a SMILES comes first, the peptide text is derived from it.
# Key:
# [1] = target: T1, D(2) dopamine receptor (Homo sapiens, UniProt P14416); test: (§1) Positive allosteric modulator activity at human dopamine D2 receptor expressed in CHO cells assessed as reduction in forskolin-stimulated cAMP level by measuring maximum efficacy at 0.01 nM preincubated for 10 mins followed by forskolin addition measured after 5 mins in presence of dopamine by HTRF assay relative to control; assay type: functional, cell-based; conditions: filed as positive allosteric modulator, time 15.0 min
# Summary of the method: (§2)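 Dopamine concentration–response curves run alone or with a fixed compound concentration (0.01 or 1 nM) in human D2R-expressing CHO cells. Forskolin-stimulated cAMP inhibition read by HTRF. Dopamine EC50 and Emax derived from the curves. Three independent experiments in duplicate, mean ± SD.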
# [2] = target: T1, D(2) dopamine receptor; test: (§3) Positive allosteric modulator activity at human dopamine D2 receptor expressed in CHO cells assessed as reduction in forskolin-stimulated cAMP level at 1 nM preincubated for 10 mins followed by forskolin addition measured after 5 mins in presence of dopamine by HTRF assay; assay type: functional, cell-based; conditions: time 15.0 min; summary of the method: as §2
# [3] = Neurotoxicity in human SH-SY5Y cells at 200 uM incubated for 48 hrs by MTT assay relative to control; assay type: functional
# Summary of the method: (§4)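 SH-SY5Y neuroblastoma cells differentiated 6 days with retinoic acid and TPA. Exposed 48 h to compound at 200 μM dissolved in DMSO (0.5% final), with 6-OHDA at 125 μM in PBS as positive control. MTT reduction read-out as % of control. 14–16 wells from 4 independent experiments, mean ± SD; ANOVA with Tukey post hoc test.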
# [4] = target: T1, D(2) dopamine receptor; test: as §3, with “level” for “level at 1 nM”, “assay (reference value: 87.08 +/- 24.87 nM)” for “assay”; assay type: functional, cell-based; summary of the method: as §2
# [5] = target: T1, D(2) dopamine receptor; test: Positive allosteric modulator activity at human dopamine D2 receptor expressed in CHO cells assessed as reduction in forskolin-stimulated cAMP level at 0.01 nM preincubated for 10 mins followed by forskolin addition measured after 5 mins in presence of dopamine by HTRF assay relative to control; assay type: functional, cell-based; set-up: scale not given: the % may be the effect or the level left; conditions: time 15.0 min
# Summary of the method: (§5)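 CHO cells expressing human D2R, assayed in the presence of 0.1 μM dopamine. Compounds screened between 0.01 nM and 10 μM. Inhibition of forskolin-stimulated cAMP measured by HTRF and expressed as % increase over the 0.1 μM dopamine effect. Mean ± SD of three independent measurements; Student's t-test, p < 0.05.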
# [6] = target: T1, D(2) dopamine receptor; test: (§6) Positive allosteric modulator activity at human dopamine D2 receptor expressed in CHO cells assessed as fold increase in dopamine potentiation by measuring reduction of forskolin-stimulated cAMP level at 0.01 nM preincubated for 10 mins followed by forskolin addition measured after 5 mins in presence of dopamine by HTRF assay; assay type: functional, cell-based; conditions: filed as positive allosteric modulator, time 15.0 min; summary of the method: as §2
# [7] = target: T1, D(2) dopamine receptor; test: Agonist activity at human dopamine D2 receptor expressed in CHO cells assessed as reduction in forskolin-stimulated cAMP level at 1 to 1000 nM preincubated for 10 mins followed by forskolin addition measured after 5 mins by HTRF assay; assay type: functional, cell-based; conditions: dose 1-1000 nM, time 15.0 min
# Summary of the method: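 Agonist mode, without dopamine, in CHO cells expressing human D2R. Compound tested at 1 nM to 1 μM, with dopamine as positive control. Read-out is inhibition of forskolin-stimulated cAMP accumulation by HTRF. Mean ± standard deviation of three independent measurements.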
# [8] = Lipophilicity, logP of the compound in Octan-1-ol/water by shake-flask method; assay type: physicochemical
# [9] = Neurotoxicity in human SH-SY5Y cells at 125 uM incubated for 48 hrs by MTT assay relative to control; assay type: functional
# Summary of the method: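 SH-SY5Y cells pre-differentiated 6 days with retinoic acid and TPA. 6-OHDA freshly prepared in sterile PBS, tested at 125 μM for 48 h; DMSO-solubilised test agents were run alongside (DMSO 0.5% final). Viability read by MTT reduction, expressed as % of control. 14–16 wells, 4 independent experiments; ANOVA with Tukey post hoc versus control.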
# [10] = tested on: SH-SY5Y; test: Neurotoxicity in human SH-SY5Y cells at 200 uM incubated for 48 hrs by MTT assay; assay type: functional, cell-based; summary of the method: as §4
# [11] = target: T1, D(2) dopamine receptor; test: Positive allosteric modulator activity at human dopamine D2 receptor expressed in CHO cells assessed as reduction in forskolin-stimulated cAMP level at 0.01 nM preincubated for 10 mins followed by forskolin addition measured after 5 mins in presence of dopamine by HTRF assay; assay type: functional, cell-based; conditions: time 15.0 min; summary of the method: as §5
# [12] = target: T1, D(2) dopamine receptor; test: as §1, with “1” for “0.01”; assay type: functional, cell-based; conditions: filed as positive allosteric modulator, time 15.0 min; summary of the method: as §2
# [13] = target: T1, D(2) dopamine receptor; test: as §1, with “10” for “0.01”; assay type: functional, cell-based; set-up: scale not given: the % may be the effect or the level left; conditions: time 15.0 min; summary of the method: as §5
# [14] = target: T1, D(2) dopamine receptor; test: as §6, with “1” for “0.01”; assay type: functional, cell-based; conditions: filed as positive allosteric modulator, time 15.0 min
# Summary of the method: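 CHO cells stably expressing human D2R. Dopamine concentration–response curves were run with or without modulator at a fixed concentration. D2R activation was read as inhibition of forskolin-stimulated cAMP accumulation by HTRF. The fold shift was derived from DA EC50 values, with Emax also fitted. Three independent experiments, each in duplicate, mean ± SD.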
# T1 sequence (P14416 whole entry): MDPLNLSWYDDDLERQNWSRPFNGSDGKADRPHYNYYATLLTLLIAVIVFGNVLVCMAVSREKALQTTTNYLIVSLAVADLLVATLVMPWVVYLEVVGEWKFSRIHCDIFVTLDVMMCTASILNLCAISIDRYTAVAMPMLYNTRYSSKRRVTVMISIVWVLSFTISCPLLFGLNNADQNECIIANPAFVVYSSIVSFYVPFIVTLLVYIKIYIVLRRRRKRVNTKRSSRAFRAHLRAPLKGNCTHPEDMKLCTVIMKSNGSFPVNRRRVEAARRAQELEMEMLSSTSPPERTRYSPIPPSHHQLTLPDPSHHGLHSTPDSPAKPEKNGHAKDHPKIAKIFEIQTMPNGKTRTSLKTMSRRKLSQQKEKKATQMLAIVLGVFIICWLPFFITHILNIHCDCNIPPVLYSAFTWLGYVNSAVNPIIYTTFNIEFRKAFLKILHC
Emax [1] [%],Activity [2],EC50 [4] [nM],Activity [5] [%],fold change (FC) [6],Activity [7],logP [8],Activity [11],Emax [12] [%],Activity [13] [%],fold change (FC) [14],SMILES,Activity [3] [%],Activity [9] [%],Activity [10]
100,inactive,17.8,15.3,4.9,inactive,2.62,–,–,–,–,CC(C)C[C@H](NC(=O)[C@@H]1CCCN1C(=O)OC(C)(C)C)C(=O)NCC(=O)NC12CC3CC(CC(C3)C1)C2,89.73,–,–
–,–,–,–,–,–,–,–,–,–,–,NCCc1cc(O)c(O)cc1O [OXIDOPAMINE],–,58.27,–
100,inactive,26.4,10.3,3.3,inactive,–,–,–,–,–,CC(C)C[C@H](NC(=O)[C@@H]1CCCN1)C(=O)NCC(=O)NC12CC3CC(CC(C3)C1)C2,–,–,inactive
–,–,–,–,–,–,-0.56,inactive,100,31.9,3.7,CC(C)C[C@H](NC(=O)[C@@H]1CCCN1)C(=O)NCC(N)=O (H-Pro-Leu-Gly-NH2),94.09,–,–
